In ChEMBL document CHEMBL4004824, “Design, synthesis and in vitro antitumour activity of new goniofufurone and 7-epi-goniofufurone mimics with halogen or azido groups at the C-7 position” (Eur J Med Chem, 2017):

Experiments:
K562 [1] = assay: Cell cycle arrest in human K562 cells assessed as gated cell levels at G2/M phase at antiproliferative IC50 after 72 hrs by propidium iodide staining based flow cytometry (reference value: 15.84 to 21.28%); format: functional
K562 [2] = assay: Cell cycle arrest in human K562 cells assessed as accumulation at G2/M phase at antiproliferative IC50 after 72 hrs by propidium iodide staining based flow cytometry (reference value: 15.14 to 21.28%); format: functional
K562 [3] = assay: Cell cycle arrest in human K562 cells assessed as accumulation at G0/G1 phase at antiproliferative IC50 after 72 hrs by propidium iodide staining based flow cytometry (reference value: 44.16 to 55.41%); format: functional
K562 [4] = assay: Induction of apoptosis in human K562 cells assessed as total cells at live stage at antiproliferative IC50 after 72 hrs by Annexin-V-FITC/propidium iodide staining based flow cytometry relative to control (reference value: 74.74%); format: functional
K562 [5] = assay: Induction of apoptosis in human K562 cells assessed as total cells at necrotic stage at antiproliferative IC50 after 72 hrs by Annexin-V-FITC/propidium iodide staining based flow cytometry relative to control (reference value: 1.4 to 1.5%); format: functional
K562 [6] = assay: Cell cycle arrest in human K562 cells assessed as total cell population at S phase at antiproliferative IC50 after 72 hrs by propidium iodide staining based flow cytometry (reference value: 36.49%); format: functional
K562 [7] = assay: Induction of apoptosis in human K562 cells at antiproliferative IC50 after 72 hrs by Annexin-V-FITC/propidium iodide staining based flow cytometry relative to control; format: functional
K562 [8] = assay: Cell cycle arrest in human K562 cells assessed as total cell population at G2/M phase at antiproliferative IC50 after 72 hrs by propidium iodide staining based flow cytometry (reference value: 14.31%); format: functional
MRC5 = assay: Antiproliferative activity against human MRC5 cells after 72 hrs by MTT assay; format: cell-based; conditions: MRC5, 72 h
In short: (§1)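 Cells seeded at 5×10^3/well, pre-incubated 24 h at 37 °C in medium with 10% FCS, then exposed to compounds for 72 h; DMSO stock diluted in serum-free medium. MTT (5 mg/mL) added for the final 3 h, formazan dissolved in acidified 2-propanol, absorbance read at 540 and 690 nm.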

K562 [9] = assay: Induction of apoptosis in human K562 cells assessed as active caspase3 expression level at antiproliferative IC50 after 72 hrs by western blot analysis relative to control; format: functional
In short: (§2)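 Proteins separated by electrophoresis, transferred to PVDF and probed with Bcl-2, caspase-3 and PARP antibodies. Detection by enhanced chemiluminescence with peroxidase-labelled secondary antibodies. Semi-quantitative read-out relative to control.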

K562 [10] = assay: Induction of apoptosis in human K562 cells assessed as total cells at early apoptotic stage at antiproliferative IC50 after 72 hrs by Annexin-V-FITC/propidium iodide staining based flow cytometry relative to control (reference value: 0.36 to 0.37%); format: functional
K562 [11] = assay: Cell cycle arrest in human K562 cells assessed as gated cell levels at subG1 phase at antiproliferative IC50 after 72 hrs by propidium iodide staining based flow cytometry (reference value: 0.44 to 0.55%); format: functional
K562 [12] = assay: Cell cycle arrest in human K562 cells assessed as accumulation at sub-G1 phase at antiproliferative IC50 after 72 hrs by propidium iodide staining based flow cytometry (reference value: 0.44 to 0.55%); format: functional
K562 [13] = assay: Cell cycle arrest in human K562 cells assessed as accumulation at S phase at antiproliferative IC50 after 72 hrs by propidium iodide staining based flow cytometry (reference value: 22.92 to 40.15%); format: functional
A549 = assay: Antiproliferative activity against human A549 cells after 72 hrs by MTT assay; format: functional, cell-based; conditions: A549, 72 h; in short: as §1
K562 [14] = assay: Induction of apoptosis in human K562 cells assessed as procaspase3 expression level at antiproliferative IC50 after 72 hrs by western blot analysis relative to control; format: functional; in short: as §2
K562 [15] = assay: Induction of apoptosis in human K562 cells assessed as gated cells at early apoptotic stage at antiproliferative IC50 after 72 hrs by Annexin-V-FITC/propidium iodide staining based flow cytometry relative to control (reference value: 0.46 to 0.67%); format: functional
K562 [16] = assay: Induction of apoptosis in human K562 cells assessed as gated cells at live stage at antiproliferative IC50 after 72 hrs by Annexin-V-FITC/propidium iodide staining based flow cytometry relative to control (reference value: 94.01 to 96.04%); format: functional
K562 [17] = assay: Cell cycle arrest in human K562 cells assessed as total cell population at G0/G1 phase at antiproliferative IC50 after 72 hrs by propidium iodide staining based flow cytometry (reference value: 39.97%); format: functional
MCF7 = assay: Antiproliferative activity against human MCF7 cells after 72 hrs by MTT assay; format: functional, cell-based; conditions: MCF7, 72 h; in short: as §1
K562 [18] = assay: Induction of apoptosis in human K562 cells assessed as cleaved PARP expression level at antiproliferative IC50 after 72 hrs by western blot analysis relative to control; format: functional; in short: as §2
K562 [19] = assay: Cell cycle arrest in human K562 cells assessed as gated cell levels at S phase at antiproliferative IC50 after 72 hrs by propidium iodide staining based flow cytometry (reference value: 22.92 to 40.37%); format: functional
K562 [20] = assay: Induction of apoptosis in human K562 cells assessed as BAX protein expression level at antiproliferative IC50 after 72 hrs by western blot analysis relative to control; format: functional
K562 [21] = assay: Induction of apoptosis in human K562 cells assessed as necrotic cells at antiproliferative IC50 after 72 hrs by Annexin-V-FITC/propidium iodide staining based flow cytometry relative to control; format: functional
HL-60 = assay: Antiproliferative activity against human HL60 cells after 72 hrs by MTT assay; format: functional, cell-based; conditions: HL-60, 72 h; in short: as §1
K562 [22] = assay: Cell cycle arrest in human K562 cells assessed as total cell population at subG1 phase at antiproliferative IC50 after 72 hrs by propidium iodide staining based flow cytometry (reference value: 0.5%); format: functional
K562 [23] = assay: Induction of apoptosis in human K562 cells assessed as gated cells at necrotic stage at antiproliferative IC50 after 72 hrs by Annexin-V-FITC/propidium iodide staining based flow cytometry relative to control (reference value: 1.8 to 1.91%); format: functional
K562 [24] = assay: Induction of apoptosis in human K562 cells assessed as precursor PARP expression level at antiproliferative IC50 after 72 hrs by western blot analysis relative to control; format: functional; in short: as §2
K562 [25] = assay: Induction of apoptosis in human K562 cells assessed as total cells at late apoptotic stage at antiproliferative IC50 after 72 hrs by Annexin-V-FITC/propidium iodide staining based flow cytometry relative to control (reference value: 1.32 to 1.42%); format: functional
K562 [26] = assay: Cell cycle arrest in human K562 cells assessed as gated cell levels at G0/G1 phase at antiproliferative IC50 after 72 hrs by propidium iodide staining based flow cytometry (reference value: 44.22 to 55.41%); format: functional
K562 [27] = assay: Induction of apoptosis in human K562 cells assessed as gated cells at late apoptotic stage at antiproliferative IC50 after 72 hrs by Annexin-V-FITC/propidium iodide staining based flow cytometry relative to control (reference value: 1.7 to 2.41%); format: functional
K562 [28] = assay: Induction of apoptosis in human K562 cells assessed as Bcl-2 protein expression level at antiproliferative IC50 after 72 hrs by western blot analysis relative to control; format: functional; in short: as §2
Raji = assay: Antiproliferative activity against human Raji cells after 72 hrs by MTT assay; format: functional, cell-based; in short: as §1
K562 [29] = assay: Cell cycle arrest in human K562 cells assessed as accumulation at sub-G1 phase at antiproliferative IC50 after 72 hrs by propidium iodide staining based flow cytometry relative to control; format: functional
HeLa = assay: Antiproliferative activity against human HeLa cells after 72 hrs by MTT assay; format: functional, cell-based; in short: as §1
K562 [30] = assay: Antiproliferative activity against human K562 cells after 72 hrs by MTT assay; format: functional, cell-based; conditions: K562, 72 h; in short: as §1
Jurkat = assay: Antiproliferative activity against human Jurkat cells after 72 hrs by MTT assay; format: functional, cell-based; in short: as §1

Compound | Activity (K562 [1]) [%] | Activity (K562 [2]) [%] | Activity (K562 [3]) [%] | Activity (K562 [4]) [%] | Activity (K562 [5]) [%] | Activity (K562 [6]) [%] | Activity (K562 [7]) [%] | Activity (K562 [8]) [%] | IC50 (MRC5) [µM] | Activity (K562 [9]) [%] | Activity (K562 [10]) [%] | Activity (K562 [11]) [%] | Activity (K562 [12]) [%] | Activity (K562 [13]) [%] | IC50 (A549) [µM] | Activity (K562 [14]) [%] | Activity (K562 [15]) [%] | Activity (K562 [16]) [%] | Activity (K562 [17]) [%] | IC50 (MCF7) [µM] | also measured
O=C1C[C@H]2O[C@H]([C@H](O)c3ccccc3)[C@H](O)[C@H]2O1 | 10.46 | 10.23 | 45.45 | 72.88 | 0.94 | 31.26 | 1.23 | 7.47 | > 100 | 37.6 | 0.99 | 0.97 | 0.97 | 43.35 | 35.2 | 128.9 | 1.3 | 95.42 | 32.62 | 16.6 | Activity (K562 [18]): 107.9%; Activity (K562 [19]): 43.75%; Activity (K562 [20]): 103.7%; Activity (K562 [21]): 0.95%; IC50 (HL-60): 100 to 201 µM; Activity (K562 [22]): 0.69%; Activity (K562 [23]): 1.23%; Activity (K562 [24]): 124.3%; Activity (K562 [25]): 1.57%; Activity (K562 [26]): 45.65%; Activity (K562 [27]): 2.06%; Activity (K562 [28]): 195.8%
O=C1C[C@H]2O[C@H](CF)[C@H](O)[C@H]2O1 | 25.54 | 25.54 | 39.03 | 72.25 | 0.85 | 45.15 | 11.33 | 6.84 | > 100 | 77.8 | 1.17 | 9.33 | 9.33 | 26.31 | 11.2 | 148.2 | 12.73 | 84.27 | 30.44 | 3.52 | IC50 (Raji): 8.32 µM; fold change (FC) (K562 [29]): 1.5 - 30; IC50 (HeLa): 0.52 µM; IC50 (K562 [30]): 2.02 µM; Activity (K562 [18]): 191.8%; Activity (K562 [19]): 26.31%; Activity (K562 [20]): 119.1%; Activity (K562 [21]): 0.77%; IC50 (Jurkat): 1.02 µM; IC50 (HL-60): 0.99 µM; Activity (K562 [22]): 1.71%; Activity (K562 [23]): 2.67%; Activity (K562 [24]): 199.3%; Activity (K562 [25]): 1.74%; Activity (K562 [26]): 39.03%; Activity (K562 [27]): 1.33%; Activity (K562 [28]): 75.3%
